PubChem BioAssay
Active and inactive are the calls of the source.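 The calls were made as follows, unless noted: active = a full or partial loss of lipid-probe fluorescence in the fish gall bladder, intestine or both, judged by eye; inactive = no fluorescence loss, or compound toxic to the fish.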

How the values were obtained:
[1] = inhibitors of TNFa-induced NFkB p65 translocation, primary screen, imaging, HUVEC, MLSMR starter and 10KST1 sets (AID 438;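 active = inhibition above 20% together with a positive visual image hit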;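 also: compound added about 3h40 before a 20 min TNFalpha stimulation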;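 as to inhibition: signal is the nuclear over cytoplasmic p65 intensity ratio per well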); settings: HUVEC TNFa-induced p65 nuclear translocation; cell count: measured here: nuclei count (cytotoxicity indicator), at 2.08 µM; inhibition: at 2 µM, stronger effect = higher value, 0% TNFa-plus-vehicle, 100% no-TNFa wells
[2] = endothelial E-selectin expression blockers – imaging, HUVEC, immunofluorescence, MLSMR starter and 10KST1 sets, primary screen (AID 487;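 active = visually confirmed hit in the image check and inhibition above 20%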;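 as to inhibition: signal is fraction of cell area covered by stained E-selectin grains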;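 as to nuclei count: 100% = median nuclei count of all wells on the same plate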); settings: HUVEC TNFalpha-induced E-selectin immunofluorescence imaging, at 2 µM; inhibition: stronger effect = higher value; nuclei count: measured here: cell number, toxicity
[3] = Primary imaging screen for DUSP6 inhibitors that restore phospho-Erk in transfected HeLa cells, chemical complementation (AID 609;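 active = compounds giving at least 50% inhibition in the cell-based MKP-3 phosphatase rescue imaging test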;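 as to inhibition: phospho-Erk level distribution per well compared with pooled transfected vehicle control wells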); settings: HeLa MKP-3 transfected, phospho-Erk imaging KS statistic, at 10 µM, cells stimulated with TPA for 15 min
[4] = biological target: Dual specificity protein phosphatase 6 (Homo sapiens) (UniProt Q16828); experiment: as above; settings: HeLa MKP-3 transfected, phospho-Erk imaging KS statistic; at 10 µM; stronger effect = higher value; cells stimulated with TPA for 15 min
[5] = biological target: Voltage-gated potassium channel subunit beta-2 (Rattus norvegicus) (UniProt P62483); experiment: inhibitors of rat Kvbeta2 reductase activity – biochemical, NADPH fluorescence, primary screen (AID 622;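 active = fluorescence slope higher than the sample average by over 3 SD, cut at about -0.22 in these data, passing the limit was not always enough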;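 also: slope of raw intensity against log time taken from 70 to 1610 s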); settings: recombinant KvBeta, 4-cyanobenzaldehyde reduction, at 10 µM, stronger effect = higher value
[6] = biological target: Voltage-gated potassium channel subunit beta-2 (Rattus norvegicus) (UniProt P62483); experiment: enhancers of rat Kvbeta2 NADPH turnover – biochemical, NADPH fluorescence, primary screen (AID 623;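 active = NADPH fluorescence slope more negative than the mean of all samples by about 3 SD, 99.7% confidence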;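 also: fluorescence intensity change per second fitted from 20 to 320 s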); settings: Recombinant KvBeta, NADPH fluorescence decrease slope, 10 min; at 10 µM; stronger effect = lower value
[7] = biological target: Muscarinic acetylcholine receptor M4 (Homo sapiens) (UniProt P08173); experiment: M4-linked GIRK flux change, two-sided – cell-based, HEK293 M4/GIRK, thallium flux, BTC-AM, M4 allosteric agonist project, primary screen (AID 625;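 active = fluorescence slope after compound addition differing from the mean of all tested samples at 99.7% confidence, mostly higher but some lower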;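 also: thallium influx through GIRK channels coupled to M4 in HEK293 cells with BTC-AM dye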); settings: at 10 µM, actives lie on both sides
Outline: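 Material: M4/GIRK1/GIRK2 stable HEK293 cell line. Medium: pH 7.3 thallium assay buffer. Dosing: single compound concentration, 10 µM final. Schedule: 1 h dye loading, 2 min kinetic read. Measured by: kinetic fluorescence with BTC-AM dye. Read-out: post-addition slope, 15–24 s, of baseline-normalized fluorescence. Benchmarks: carbachol and DMSO controls.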

[8] = inhibitors of larval lipid processing in zebrafish, primary screen, whole organism, PED6 fluorescence, gall bladder and intestine (AID 686); settings: Zebrafish larvae PED6 lipid processing, fluorescence scoring; screened at 20 µM (by protocol);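 also: larvae 5 to 7 days old with five fish per well; signal comes from phospholipase A2 cleavage of quenched PED6 carried via bile; overnight exposure to compound and PED6 before scoring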
Outline: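 System: live zebrafish larvae aged 5-7 days, whole organism; measure: graded gall bladder and intestinal fluorescence inhibition per well; incubation: overnight exposure; reagent: ingested quenched lipid PED6 at 100 nM; signal: By-eye fluorescence microscopy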

[9] = loss of swimming-algae plug formation – whole organism, Chlamydomonas reinhardtii, WT vs cilia-less mutant, absorbance, 96-well, primary screen (AID 463189;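 active = inhibition at or above 50% relative to wild type and mutant plate controls; inactive = inhibition below 50%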;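 also: 0% = wild type cc124 cells in DMSO and 100% = ciliumless bld1 mutant cells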); settings: Chlamydomonas reinhardtii gravitaxis, OD600 absorbance, 2 days; at 10 µM; stronger effect = higher value
[10] = measured here: cell density z-score
[11] = measured here: nuclear c-Myc green intensity z-score
[12] = measured here: nuclear pErk red intensity z-score, stronger effect = higher value

Chain of Voltage-gated potassium channel subunit beta-2 (Rattus norvegicus) (P62483 whole entry, looked up): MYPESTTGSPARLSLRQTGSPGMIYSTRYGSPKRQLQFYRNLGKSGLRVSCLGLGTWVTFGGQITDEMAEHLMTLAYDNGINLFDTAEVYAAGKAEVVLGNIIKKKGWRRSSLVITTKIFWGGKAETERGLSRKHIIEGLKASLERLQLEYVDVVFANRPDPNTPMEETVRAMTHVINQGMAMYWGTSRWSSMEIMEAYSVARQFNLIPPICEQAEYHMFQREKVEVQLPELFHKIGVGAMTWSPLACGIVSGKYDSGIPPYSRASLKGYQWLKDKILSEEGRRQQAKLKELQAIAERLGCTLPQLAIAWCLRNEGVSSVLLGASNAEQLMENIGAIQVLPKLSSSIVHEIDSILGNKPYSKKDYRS
Chain of Muscarinic acetylcholine receptor M4 (Homo sapiens) (P08173 whole entry, looked up): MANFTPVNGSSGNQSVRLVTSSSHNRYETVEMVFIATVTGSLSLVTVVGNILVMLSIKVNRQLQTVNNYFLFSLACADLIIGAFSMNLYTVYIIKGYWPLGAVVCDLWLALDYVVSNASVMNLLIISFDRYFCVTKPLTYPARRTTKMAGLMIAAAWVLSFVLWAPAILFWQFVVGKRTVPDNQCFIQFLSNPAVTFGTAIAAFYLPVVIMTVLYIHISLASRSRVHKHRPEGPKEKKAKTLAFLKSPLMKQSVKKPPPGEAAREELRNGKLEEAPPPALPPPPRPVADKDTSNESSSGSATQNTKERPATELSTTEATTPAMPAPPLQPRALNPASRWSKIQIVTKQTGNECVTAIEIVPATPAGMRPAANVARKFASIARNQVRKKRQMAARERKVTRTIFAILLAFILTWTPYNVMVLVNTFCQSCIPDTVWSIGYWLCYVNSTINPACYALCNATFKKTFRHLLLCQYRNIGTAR
Chain of Dual specificity protein phosphatase 6 (Homo sapiens) (Q16828 whole entry, looked up): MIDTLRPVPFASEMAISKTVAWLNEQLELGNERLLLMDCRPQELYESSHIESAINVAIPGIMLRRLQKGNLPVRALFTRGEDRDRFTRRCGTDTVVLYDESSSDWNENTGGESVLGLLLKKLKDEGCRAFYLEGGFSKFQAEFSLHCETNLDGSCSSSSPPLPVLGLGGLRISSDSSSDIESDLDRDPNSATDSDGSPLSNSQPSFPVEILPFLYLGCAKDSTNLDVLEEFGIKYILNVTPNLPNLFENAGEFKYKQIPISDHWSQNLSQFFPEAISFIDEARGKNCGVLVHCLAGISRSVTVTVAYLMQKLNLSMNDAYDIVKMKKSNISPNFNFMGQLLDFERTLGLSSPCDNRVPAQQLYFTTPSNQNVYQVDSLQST

Row | SMILES | cell count [1] | inhibition [1] | inhibition [2] | nuclei count [2] | z-score [3, 10] | z-score [3, 11] | z-score [3, 12] | inhibition [4] | fluorescence slope [5] | NADPH fluorescence slope [6] | fluorescence slope [7] | outcome [8] | inhibition [9]
1 | COc1cc2c(cc1OC)C1(CCCC1)C(N)=C2C#N | 374 | 2.5% (inactive) | 36.9% (inactive) | 104% | -0.0432 | -0.638 | 1.42 | 17.4% (inactive) | -0.437 (inactive) | -0.000121 (inactive) | 0.00412 (inactive) | inactive | 2.1% (inactive)
2 | COC(=O)c1ccc(C2/C(=C(\O)c3ccc(OC)c(C)c3)C(=O)C(=O)N2c2cc(C)on2)cc1 (stereo unspecified) | 664 | -16.1% (inactive) | -48.1% (inactive) | 165% | -1.19 | 0.297 | 0.0353 | -1.12% (inactive) | -0.444 (inactive) | -3.1e-05 (inactive) | 0.00525 (inactive) | inactive | 16.4% (inactive)
3 | COc1ccc(C2NC3=C(CCC3)C3(C#N)C(OC)(OC)N=C(N)C23C#N)cc1 (stereo unspecified) | 535 | -13.1% (inactive) | -35.8% (inactive) | 134% | -0.336 | 0.913 | 0.179 | 1.42% (inactive) | -0.438 (inactive) | -3.3e-05 (inactive) | 0.0052 (inactive) | inactive | 30.4% (inactive)
4 | Nc1c2c(nc3ccccc13)N(c1ccccc1)CC2 | 585 | 0.4% (inactive) | 60.7% (active) | 92.9% | 0.356 | -0.531 | -0.713 | -2.09% (inactive) | -0.0969 (active) | -1.3e-05 (inactive) | 0.00425 (inactive) | inactive; toxic | 15.7% (inactive)
5 | CC(NC(=O)NCc1cccnc1)(C(F)(F)F)C(F)(F)F | 708 | -13.6% (inactive) | -45% (inactive) | 138% | -0.926 | 1.23 | 1.47 | -2.09% (inactive) | -0.446 (inactive) | -4.7e-05 (inactive) | 0.00505 (inactive) | inactive | 10.1% (inactive)
6 | Cc1ccc(-n2ncc3c(NCCCN4CCCC4=O)ncnc32)c(C)c1 | 563 | -12.5% (inactive) | -40.1% (inactive) | 134% | 0.612 | -0.125 | -2.3 | 13.4% (inactive) | -0.358 (inactive) | 1.3e-05 (inactive) | 0.00773 (inactive) | inactive | 0.102% (inactive)
7 | CCCCC(=O)NC(Nc1ccc(C)cn1)(C(=O)OCC)C(F)(F)F (stereo unspecified) | 651 | -16.3% (inactive) | -59% (inactive) | 156% | 0.317 | -1.54 | 1.99 | 1.63% (inactive) | -0.481 (inactive) | -4.4e-05 (inactive) | 0.00419 (inactive) | inactive | -0.324% (inactive)
8 | COC(=O)Sc1nc(N2CCOCC2)c2c(c1C#N)CC(C)(C)OC2 | 565 | -2% (inactive) | -116% (inactive) | 132% | 0.0433 | -0.438 | 1.3 | 3.42% (inactive) | -0.49 (inactive) | -0.000143 (inactive) | 0.00476 (inactive) | inactive | 24.4% (inactive)
9 | O=C(Nc1ccc(N2CCN(C(=O)c3ccccc3)CC2)c(Cl)c1)c1ccc(Br)o1 | 435 | -6.8% (inactive) | -72.9% (inactive) | 143% | -0.73 | 0.543 | -0.883 | -7.28% (inactive) | -0.431 (inactive) | -2.9e-05 (inactive) | 0.00435 (inactive) | inactive | 117% (active)
10 | Cc1cc(=O)n2[nH]c(N3C(=O)CCC3=O)nc2n1 | 527 | -1.3% (inactive) | 47.3% (inactive) | 172% | -0.749 | -0.115 | 1.44 | -5.95% (inactive) | -0.397 (inactive) | -2.7e-05 (inactive) | 0.00594 (inactive) | inactive | 4.51% (inactive)
11 | CCCCCNc1nc(N2CCCC2)c2c(c1C#N)CCN(C)C2 | 596 | 8.1% (inactive) | -52.3% (inactive) | 146% | -0.626 | 0.142 | -0.491 | -9.53% (inactive) | -0.446 (inactive) | -8.3e-05 (inactive) | 0.0037 (inactive) | inactive | 165% (active)
12 | CC1(C)Cc2c(C#N)c(N3CCN(C(=O)c4ccco4)CC3)nc(Cc3ccccc3)c2CO1 | 541 | -6.6% (inactive) | 2.1% (inactive) | 97.1% | 1.26 | -0.345 | -0.81 | 12.8% (inactive) | -0.499 (inactive) | 4.3e-05 (inactive) | 0.00414 (inactive) | inactive | 16.1% (inactive)
13 | COc1ccc(OC)c(C2/C(=C(\O)c3ccc(OC)c(Cl)c3)C(=O)C(=O)N2CCN(C)C)c1 (stereo unspecified) | 680 | -6.8% (inactive) | -97.8% (inactive) | 173% | -0.468 | -0.414 | -1.65 | -2.91% (inactive) | -0.449 (inactive) | -3.7e-05 (inactive) | 0.00525 (inactive) | inactive | 14% (inactive)
14 | COc1cccc(N2CCN(C(=O)c3ccc(=O)oc3)CC2C)c1 (stereo unspecified) | 548 | -13.7% (inactive) | -2.6% (inactive) | 114% | 0.444 | -0.0742 | 1.46 | -2.91% (inactive) | -0.418 (inactive) | 6.4e-07 (inactive) | 0.00472 (inactive) | inactive | 13.7% (inactive)
15 | NC(=O)/C(=N\O)c1ccccc1 | 575 | 5.9% (inactive) | -43.3% (inactive) | 113% | -0.256 | -0.324 | 0.104 | -4.7% (inactive) | -0.461 (inactive) | -5.1e-05 (inactive) | 0.00531 (inactive) | inactive | -12.8% (inactive)
16 | O=C1CC(C(=O)O)c2ccccc2N1 (stereo unspecified) | 589 | 5.9% (inactive) | -180% (inactive) | 135% | 0.749 | 0.0521 | -0.602 | 15.4% (inactive) | -0.465 (inactive) | -0.000133 (inactive) | 0.00465 (inactive) | inactive | 6% (inactive)
17 | CC(NC(=O)NCCCn1ccnc1)(C(F)(F)F)C(F)(F)F | 679 | 2.1% (inactive) | -67.3% (inactive) | 166% | -0.846 | -0.74 | 0.188 | -13.3% (inactive) | -0.438 (inactive) | -5.8e-05 (inactive) | 0.005 (inactive) | inactive | 0.921% (inactive)
18 | CC(=O)/C(C#N)=C1\NC(=O)C(Cc2ccccc2)S1 (stereo unspecified) | 574 | -16.2% (inactive) | 5.4% (inactive) | 183% | 0.151 | 0.495 | 0.071 | -8.59% (inactive) | -0.425 (inactive) | -6.1e-05 (inactive) | 0.00604 (inactive) | inactive | 3.86% (inactive)
19 | Cc1cc(=O)oc(C)c1C(=O)NCC(C)NC(=O)c1c(C)cc(=O)oc1C (stereo unspecified) | 531 | 3.7% (inactive) | 32.8% (inactive) | 164% | 0.5 | -1.12 | -0.355 | 19.8% (inactive) | -0.384 (inactive) | -5.3e-05 (inactive) | 0.00562 (inactive) | inactive | 20.8% (inactive)
20 | Cc1sc(-n2c(C)cc(/C=N/n3cnnc3)c2C)c(C#N)c1C | 408 | 1.9% (inactive) | 29.3% (inactive) | 85.2% | -1.21 | -0.424 | 0.842 | 3.56% (inactive) | -0.546 (inactive) | -9.2e-05 (inactive) | 0.00473 (inactive) | inactive | 14% (inactive)
21 | CCCCCOc1ccccc1C(=O)NCC(=O)O | 376 | -5% (inactive) | -55.5% (inactive) | 169% | 0.663 | -0.72 | -0.603 | -0.584% (inactive) | -0.438 (inactive) | -9.1e-05 (inactive) | 0.00543 (inactive) | inactive | -2.86% (inactive)
22 | Cc1nn(CCO)c2c1C(=O)CCC2 | 514 | -5.8% (inactive) | -16.6% (inactive) | 166% | 1.33 | -0.18 | -0.238 | 5.95% (inactive) | -0.382 (inactive) | -2.1e-05 (inactive) | 0.00488 (inactive) | inactive | -6.32% (inactive)
23 | CCN(CC)CCN1C(=O)C(=O)/C(=C(/O)c2c(C)[nH]c(C(=O)OC)c2C)C1c1cccc(OC)c1 (stereo unspecified) | 699 | -1% (inactive) | -150% (inactive) | 188% | -0.637 | -0.455 | -0.673 | 13.2% (inactive) | -0.445 (inactive) | -7.9e-05 (inactive) | 0.0061 (inactive) | inactive | 16.5% (inactive)
24 | CCOc1ccc(S(=O)(=O)NC(C)(C)C)cc1-c1nc2c(C(C)(C)C)nn(C)c2c(=O)[nH]1 | 654 | -6.1% (inactive) | -8.5% (inactive) | 99.3% | 2.17 | -1.88 | -0.971 | 31.4% (inactive) | -0.462 (inactive) | -5.9e-05 (inactive) | 0.0055 (inactive) | inactive | 88.4% (active)
25 | O=C1CCCN1c1ccc(S(=O)(=O)NCc2ccco2)cc1 | 702 | 3.6% (inactive) | -53.1% (inactive) | 180% | 0.977 | -0.343 | 1.6 | 15.9% (inactive) | -0.489 (inactive) | -3.7e-05 (inactive) | 0.00466 (inactive) | inactive | 15.5% (inactive)
26 | Cn1c(=O)c2c(nc(N3CCC(C(N)=O)CC3)n2CCSc2nc3ccccc3s2)n(C)c1=O | 657 | -10.1% (inactive) | -52% (inactive) | 183% | 0.335 | 0.459 | -0.422 | 7.42% (inactive) | -0.431 (inactive) | -6.4e-05 (inactive) | 0.00515 (inactive) | inactive | 21.2% (inactive)
27 | O=C(O)CCc1nn2cc(-c3ccccc3)nc2[nH]c1=O | 580 | 3% (inactive) | -147% (inactive) | 170% | 0.555 | -0.659 | -0.476 | -7.93% (inactive) | -0.00517 (active) | 2.1e-06 (inactive) | 0.00553 (inactive) | inactive | -5.8% (inactive)
